{"data": "Published values from different studies", "target": "Serine/threonine-protein kinase MARK2 (MARK2, Homo sapiens, UniProt Q7KZI7)", "note": "Protocols differ between the studies behind these lines."}
{"Compound": "CC(C)(C)c1cc(C=C(C#N)C#N)cc(Br)c1O", "read-out": "enzyme activity", "action": "inhibitor", "concentration": "0.5 µM", "endpoint": "remaining activity", "value": "81.6%"}
{"Compound": "Cn1cncc1[C@](O)(COc1ccc(C#N)cc1-c1ccc(OC(F)(F)F)cc1)c1ccc(C#N)cc1", "read-out": "cell-free assay", "method": "competition with immobilised ligand", "concentration": "1 µM", "endpoint": "remaining binding", "value": "95%"}
{"Compound": "C#Cc1n[nH]c2c(-c3cn(C(C)c4ccccn4)c(=O)[nH]c3=O)cc(F)cc12 (stereo not shown)", "read-out": "enzyme activity", "action": "inhibitor", "concentration": "1 µM", "endpoint": "inhibition", "value": "5.8%"}
{"Compound": "O=c1[nH]c2ccccc2n1C1CCN(Cc2ccc(-c3[nH]c4cc5ncnc5cc4nc3-c3ccccc3)cc2)CC1", "read-out": "cell-free assay", "concentration": "0.5 µM", "endpoint": "remaining signal", "value": "92.2%"}
{"Compound": "C#Cc1n[nH]c2c(-c3cn([C@@H](C)c4ccccc4)c(=O)[nH]c3=O)cc(F)cc12", "read-out": "enzyme activity", "action": "inhibitor", "concentration": "0.1 µM", "endpoint": "inhibition", "value": "2%"}
{"Compound": "Cn1cc(-c2cc(F)cc(N3CCn4c(cc5c4CCCC5)C3=O)c2CO)cc(Nc2ccc(N3CCN(C4COC4)CC3)cn2)c1=O", "read-out": "enzyme activity", "action": "inhibitor", "concentration": "0.1 µM", "endpoint": "inhibition", "value": "14%"}
{"Compound": "Cc1nn(C)cc1-c1nc2c(N3CCN(Cc4ccc(Cl)cc4)CC3)c(Cl)cnc2[nH]1", "read-out": "binding", "method": "competition with immobilised ligand", "concentration": "1 µM", "endpoint": "remaining binding", "value": "93%"}
{"Compound": "Cn1cc(-c2cccc(N3CCc4c(sc5c4CC(C)(C)C5)C3=O)c2CO)cc(Nc2ccncn2)c1=O", "read-out": "enzyme activity", "action": "inhibitor", "concentration": "1 µM", "endpoint": "inhibition", "value": "10%"}
{"Compound": "Nc1ncc(-c2nc(N3CCOCC3)nc(N3CCOCC3)n2)c(C(F)F)n1", "read-out": "binding", "method": "competition with immobilised ligand", "concentration": "10 µM", "endpoint": "remaining binding", "value": "77%"}
{"Compound": "COc1ncccc1-c1cnn2ccc(N3CCN(C(=O)OC(C)C)CC3)nc12", "read-out": "binding", "method": "competition with immobilised ligand", "concentration": "1 µM", "endpoint": "remaining binding", "value": "80%"}
